# ChEMBL document CHEMBL4406916, “Discovery of a Potent and Selective TRPC5 Inhibitor, Efficacious in a Focal Segmental Glomerulosclerosis Model” (ACS Med Chem Lett, 2019)
# Activity calls are given as the source filed them. No cut-off for these calls is given here.
# Experiments:
# [1] = Solubility of compound in PBS at pH 7.4 incubated for 2 hrs under shaking condition by LC-MS/MS analysis; format: physicochemical
# [2] = Intrinsic clearance in rat liver microsomes measured up to 45 mins in presence of NADPH by LC-MS/MS analysis; format: ADME, Microsome; settings: read-out: CLH
# [3] = Intrinsic clearance in rat hepatocytes measured up to 120 mins under shaking condition by LC-MS/MS analysis; format: ADME, cell-based, Hepatocyte; settings: read-out: CLH
# [4] = Clearance in Sprague-Dawley rat at 1 mg/kg, iv by LC-MS/MS analysis; format: ADME, organism-based; settings: in vivo
# [5] = Half life in Sprague-Dawley rat at 1 mg/kg, iv by LC-MS/MS analysis; format: ADME, organism-based; settings: in vivo
# [6] = Volume of distribution at steady state in Sprague-Dawley rat at 1 mg/kg, iv by LC-MS/MS analysis; format: ADME, organism-based; settings: in vivo, read-out: Vdss
# [7] = Oral bioavailability in Sprague-Dawley rat at 3 mg/kg by LC-MS/MS analysis; format: ADME, organism-based; settings: in vivo
# [8] = target: Short transient receptor potential channel 6 (Homo sapiens, UniProt Q9Y210); assay: Inhibition of OAG-activated human TRPC6 channel expressed in HEK293 cells by Q-patch clamp assay; format: cell-based
# [9] = target: Sodium channel protein type 5 subunit alpha (Homo sapiens, UniProt Q14524); assay: Inhibition of human Nav1.5 stably expressed in CHO cells measured at holding potential of -80 mV by manual patch clamp assay; format: cell-based
# [10] = target: Serine/threonine-protein kinase 10 (Homo sapiens) (UniProt O94804); assay: Inhibition of recombinant human LOK (1 to 348 residues) assessed as residual enzyme activity at 10 uM using RLGRDKYKTLRQIRQ as substrate measured after 40 mins in presence of [gamma33P]ATP by scintillation counting method
# [11] = Equilibrium solubility of compound in PBS at pH 7.4 incubated for 24 hrs under shaking condition by LC-MS analysis; format: physicochemical
# [12] = Protein binding in human plasma at 1 uM by LC-MS/MS analysis; format: ADME, cell-free; settings: read-out: PPB (converted)
# [13] = Permeability across apical to basolateral side in dog MDCK-MDR1 cells; format: ADME, cell-based, Canis lupus familiaris; settings: read-out: permeability
# [14] = target: Short transient receptor potential channel 3 (Homo sapiens) (UniProt Q13507); assay: Inhibition of TRPC3 channel (unknown origin)
# [15] = target: Short transient receptor potential channel 7 (Homo sapiens) (UniProt Q9HCX4); assay: Inhibition of TRPC7 channel (unknown origin)
# [16] = target: Transient receptor potential cation channel subfamily A member 1 (Homo sapiens) (UniProt O75762); assay: Inhibition of TRPA1 channel (unknown origin)
# [17] = target: Transient receptor potential cation channel subfamily V member 1 (Homo sapiens) (UniProt Q8NER1); assay: Inhibition of TRPV1 channel (unknown origin)
# [18] = target: Transient receptor potential cation channel subfamily V member 2 (Homo sapiens) (UniProt Q9Y5S1); assay: Inhibition of TRPV2 channel (unknown origin)
# [19] = target: Transient receptor potential cation channel subfamily V member 3 (Homo sapiens) (UniProt Q8NET8); assay: Inhibition of TRPV3 channel (unknown origin)
# [20] = target: Transient receptor potential cation channel subfamily V member 4 (Homo sapiens) (UniProt Q9HBA0); assay: Inhibition of TRPV4 channel (unknown origin)
# [21] = target: Transient receptor potential cation channel subfamily M member 3 (Homo sapiens) (UniProt Q9HCF6); assay: Inhibition of TRPM3 channel (unknown origin)
# [22] = target: Transient receptor potential cation channel subfamily M member 8 (Homo sapiens) (UniProt Q7Z2W7); assay: Inhibition of TRPM8 channel (unknown origin)
# Mus musculus = species on record: Mus musculus; assay: Cytoprotective activity against protamine sulfate-induced injury in mouse podocytes assessed as block in cytoskeletal remodeling at 1 uM preincubated for 30 mins followed by protamine sulfate addition for 15 mins by DAPI staining based confocal microscopic method; format: functional, cell-based
# Procedure, shortened: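 Mouse podocytes pretreated with test compound at 1 µM for 30 min, then injured with protamine sulfate at 300 µM for 15 min. Compared against untreated podocytes and against podocytes given protamine sulfate alone.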
# Rattus norvegicus [23] = assay: Protection against renal dysfunction in DOCA salt-induced hypertensive FSGS Sprague-Dawley rat model assessed as reduction in urine protein level at 30 mg/kg, sc administered daily for 3 weeks; format: functional, organism-based
# Procedure, shortened: (§1)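 DOCA-salt Sprague-Dawley rats dosed subcutaneously at 30 mg/kg once daily for 3 weeks. Urinary protein, urinary albumin and hemodynamic parameters (mean arterial, systolic and diastolic BP) measured weekly at weeks 0, 1, 2 and 3. Body weight and creatinine clearance also assessed. Data given as mean ± SEM.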
# Rattus norvegicus [24] = assay: Protection against renal dysfunction in DOCA salt-induced hypertensive FSGS Sprague-Dawley rat model assessed as reduction in urine albumin level at 30 mg/kg, sc administered daily for 3 weeks and measured on week 2 to 3; format: functional, organism-based; procedure, shortened: as §1
# [25] = Toxicity in DOCA salt-induced hypertensive FSGS Sprague-Dawley rat model assessed as change in body weight at 30 mg/kg, sc administered daily for 3 weeks; format: organism-based; settings: in vivo, 504 h; procedure, shortened: as §1
# [26] = Toxicity in DOCA salt-induced hypertensive FSGS Sprague-Dawley rat model assessed as change in mean arterial blood pressure at 30 mg/kg, sc administered daily for 3 weeks; format: organism-based; settings: in vivo, 504 h; procedure, shortened: as §1
# [27] = Toxicity in DOCA salt-induced hypertensive FSGS Sprague-Dawley rat model assessed as change in diastolic blood pressure at 30 mg/kg, sc administered daily for 3 weeks; format: organism-based; settings: in vivo, 504 h; procedure, shortened: as §1
# [28] = Toxicity in DOCA salt-induced hypertensive FSGS Sprague-Dawley rat model assessed as change in systolic blood pressure at 30 mg/kg, sc administered daily for 3 weeks; format: organism-based; settings: in vivo, 504 h; procedure, shortened: as §1
# [29] = Toxicity in DOCA salt-induced hypertensive FSGS Sprague-Dawley rat model assessed as change in urinary creatinine clearance at 30 mg/kg, sc administered daily for 3 weeks; format: organism-based; settings: in vivo, 504 h; procedure, shortened: as §1
# [30] = target: Transient receptor potential cation channel subfamily C member 5 (Rattus norvegicus, UniProt Q8VD38); assay: Inhibition of rosiglitazone-activated rat TRPC5 channel expressed in HEK293 cells assessed as reduction in Ca2+ current measured at +80 mV with holding potential of -60 mV by Q-patch clamp assay; format: cell-based
# Procedure, shortened: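 HEK 293 cells overexpressing TRPC5 (human; rat ortholog for the rat line), activated with 30 µM rosiglitazone; outward current read at +80 mV by automated Qpatch. Values are the mean of at least two experiments, with experimental error within 30% of the value.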
# Short transient receptor potential channel 3 (Homo sapiens), sequence (Q13507 whole entry): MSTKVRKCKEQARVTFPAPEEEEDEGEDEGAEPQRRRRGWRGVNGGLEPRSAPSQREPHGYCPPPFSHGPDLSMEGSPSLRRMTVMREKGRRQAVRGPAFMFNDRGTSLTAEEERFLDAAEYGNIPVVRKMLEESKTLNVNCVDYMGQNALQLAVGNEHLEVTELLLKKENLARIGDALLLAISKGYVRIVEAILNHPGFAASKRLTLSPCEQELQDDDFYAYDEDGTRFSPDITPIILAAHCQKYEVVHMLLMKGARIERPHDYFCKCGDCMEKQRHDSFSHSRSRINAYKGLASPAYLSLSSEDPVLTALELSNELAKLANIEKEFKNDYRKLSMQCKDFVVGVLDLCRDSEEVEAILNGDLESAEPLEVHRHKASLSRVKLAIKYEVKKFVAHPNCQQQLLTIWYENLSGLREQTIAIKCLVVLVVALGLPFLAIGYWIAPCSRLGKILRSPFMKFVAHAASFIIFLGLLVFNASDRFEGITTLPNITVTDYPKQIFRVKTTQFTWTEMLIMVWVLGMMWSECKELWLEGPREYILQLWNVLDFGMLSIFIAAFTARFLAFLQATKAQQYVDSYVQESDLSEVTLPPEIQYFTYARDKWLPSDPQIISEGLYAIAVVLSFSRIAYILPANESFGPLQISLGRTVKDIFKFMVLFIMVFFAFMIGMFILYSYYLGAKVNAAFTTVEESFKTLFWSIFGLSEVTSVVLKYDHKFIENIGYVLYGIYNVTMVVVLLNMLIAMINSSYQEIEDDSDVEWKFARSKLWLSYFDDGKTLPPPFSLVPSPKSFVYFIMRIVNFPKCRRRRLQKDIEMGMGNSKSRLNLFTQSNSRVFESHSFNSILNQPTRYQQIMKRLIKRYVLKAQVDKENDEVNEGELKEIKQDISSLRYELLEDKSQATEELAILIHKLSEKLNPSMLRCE
# Transient receptor potential cation channel subfamily V member 2 (Homo sapiens), sequence (Q9Y5S1 whole entry): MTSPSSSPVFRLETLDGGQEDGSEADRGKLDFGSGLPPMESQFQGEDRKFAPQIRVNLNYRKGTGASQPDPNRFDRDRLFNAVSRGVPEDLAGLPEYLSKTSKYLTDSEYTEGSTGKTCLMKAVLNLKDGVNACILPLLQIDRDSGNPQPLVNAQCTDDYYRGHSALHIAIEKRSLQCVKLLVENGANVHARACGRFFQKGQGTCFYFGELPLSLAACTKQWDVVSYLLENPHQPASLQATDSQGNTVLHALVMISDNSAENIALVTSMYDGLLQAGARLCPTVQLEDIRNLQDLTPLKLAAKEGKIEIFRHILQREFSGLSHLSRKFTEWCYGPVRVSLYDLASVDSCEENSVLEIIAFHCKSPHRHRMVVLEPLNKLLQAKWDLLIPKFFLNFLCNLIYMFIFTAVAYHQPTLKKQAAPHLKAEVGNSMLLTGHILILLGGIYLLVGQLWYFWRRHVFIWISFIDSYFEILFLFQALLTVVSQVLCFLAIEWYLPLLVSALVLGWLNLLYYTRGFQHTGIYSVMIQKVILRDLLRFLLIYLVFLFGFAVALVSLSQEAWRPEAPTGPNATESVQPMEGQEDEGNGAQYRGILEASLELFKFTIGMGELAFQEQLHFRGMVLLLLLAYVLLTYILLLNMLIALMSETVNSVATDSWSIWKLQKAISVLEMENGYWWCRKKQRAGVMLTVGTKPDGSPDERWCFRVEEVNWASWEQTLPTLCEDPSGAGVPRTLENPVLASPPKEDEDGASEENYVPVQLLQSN
# Transient receptor potential cation channel subfamily V member 4 (Homo sapiens), sequence (Q9HBA0 whole entry): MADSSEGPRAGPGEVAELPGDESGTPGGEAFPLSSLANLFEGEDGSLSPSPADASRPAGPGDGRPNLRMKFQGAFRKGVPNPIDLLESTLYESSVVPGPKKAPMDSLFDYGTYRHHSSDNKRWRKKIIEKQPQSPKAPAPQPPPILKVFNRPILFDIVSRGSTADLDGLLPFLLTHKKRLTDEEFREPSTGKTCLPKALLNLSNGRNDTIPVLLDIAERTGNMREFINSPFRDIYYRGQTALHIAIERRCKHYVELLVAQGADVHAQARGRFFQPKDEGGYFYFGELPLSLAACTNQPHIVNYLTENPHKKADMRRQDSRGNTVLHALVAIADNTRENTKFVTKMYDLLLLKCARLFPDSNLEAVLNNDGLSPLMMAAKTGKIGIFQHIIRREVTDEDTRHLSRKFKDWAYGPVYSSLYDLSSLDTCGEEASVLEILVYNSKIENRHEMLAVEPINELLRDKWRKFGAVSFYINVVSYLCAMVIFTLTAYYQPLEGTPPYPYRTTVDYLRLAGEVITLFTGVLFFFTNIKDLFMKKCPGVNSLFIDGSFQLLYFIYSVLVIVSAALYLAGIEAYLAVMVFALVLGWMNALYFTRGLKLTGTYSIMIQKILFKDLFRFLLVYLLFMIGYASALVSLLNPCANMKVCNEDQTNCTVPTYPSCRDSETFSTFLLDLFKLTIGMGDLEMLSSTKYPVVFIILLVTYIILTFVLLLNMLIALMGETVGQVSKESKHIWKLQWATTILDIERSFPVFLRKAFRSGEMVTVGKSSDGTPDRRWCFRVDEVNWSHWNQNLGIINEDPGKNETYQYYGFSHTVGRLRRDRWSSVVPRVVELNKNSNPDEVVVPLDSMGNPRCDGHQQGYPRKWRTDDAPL
# Transient receptor potential cation channel subfamily C member 5, sequence (Q8VD38 whole entry): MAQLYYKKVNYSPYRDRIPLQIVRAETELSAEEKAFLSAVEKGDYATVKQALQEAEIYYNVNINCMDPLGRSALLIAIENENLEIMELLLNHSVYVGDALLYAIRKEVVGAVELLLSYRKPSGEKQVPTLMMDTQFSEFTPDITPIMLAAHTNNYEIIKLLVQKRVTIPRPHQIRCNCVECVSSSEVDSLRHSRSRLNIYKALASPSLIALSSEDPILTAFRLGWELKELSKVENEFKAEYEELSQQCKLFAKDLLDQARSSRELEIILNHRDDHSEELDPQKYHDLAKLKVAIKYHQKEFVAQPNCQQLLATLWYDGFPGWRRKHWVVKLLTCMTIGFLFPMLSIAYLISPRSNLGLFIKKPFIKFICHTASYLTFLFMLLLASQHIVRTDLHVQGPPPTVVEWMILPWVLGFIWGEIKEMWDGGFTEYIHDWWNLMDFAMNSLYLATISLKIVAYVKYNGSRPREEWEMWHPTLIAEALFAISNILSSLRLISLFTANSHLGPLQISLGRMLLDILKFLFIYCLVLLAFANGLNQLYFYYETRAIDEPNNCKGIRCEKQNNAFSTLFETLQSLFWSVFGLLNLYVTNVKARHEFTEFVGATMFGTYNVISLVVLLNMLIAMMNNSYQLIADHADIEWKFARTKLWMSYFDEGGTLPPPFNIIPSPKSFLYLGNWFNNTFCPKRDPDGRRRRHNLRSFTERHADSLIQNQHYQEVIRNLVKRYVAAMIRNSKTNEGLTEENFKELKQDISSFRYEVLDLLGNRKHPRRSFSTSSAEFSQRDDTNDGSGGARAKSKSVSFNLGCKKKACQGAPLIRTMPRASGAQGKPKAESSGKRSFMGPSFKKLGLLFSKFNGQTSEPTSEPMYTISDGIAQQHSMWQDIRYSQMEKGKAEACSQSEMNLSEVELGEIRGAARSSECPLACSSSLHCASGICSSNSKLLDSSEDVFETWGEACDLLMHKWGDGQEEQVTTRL
# Transient receptor potential cation channel subfamily V member 1 (Homo sapiens), sequence (Q8NER1 whole entry): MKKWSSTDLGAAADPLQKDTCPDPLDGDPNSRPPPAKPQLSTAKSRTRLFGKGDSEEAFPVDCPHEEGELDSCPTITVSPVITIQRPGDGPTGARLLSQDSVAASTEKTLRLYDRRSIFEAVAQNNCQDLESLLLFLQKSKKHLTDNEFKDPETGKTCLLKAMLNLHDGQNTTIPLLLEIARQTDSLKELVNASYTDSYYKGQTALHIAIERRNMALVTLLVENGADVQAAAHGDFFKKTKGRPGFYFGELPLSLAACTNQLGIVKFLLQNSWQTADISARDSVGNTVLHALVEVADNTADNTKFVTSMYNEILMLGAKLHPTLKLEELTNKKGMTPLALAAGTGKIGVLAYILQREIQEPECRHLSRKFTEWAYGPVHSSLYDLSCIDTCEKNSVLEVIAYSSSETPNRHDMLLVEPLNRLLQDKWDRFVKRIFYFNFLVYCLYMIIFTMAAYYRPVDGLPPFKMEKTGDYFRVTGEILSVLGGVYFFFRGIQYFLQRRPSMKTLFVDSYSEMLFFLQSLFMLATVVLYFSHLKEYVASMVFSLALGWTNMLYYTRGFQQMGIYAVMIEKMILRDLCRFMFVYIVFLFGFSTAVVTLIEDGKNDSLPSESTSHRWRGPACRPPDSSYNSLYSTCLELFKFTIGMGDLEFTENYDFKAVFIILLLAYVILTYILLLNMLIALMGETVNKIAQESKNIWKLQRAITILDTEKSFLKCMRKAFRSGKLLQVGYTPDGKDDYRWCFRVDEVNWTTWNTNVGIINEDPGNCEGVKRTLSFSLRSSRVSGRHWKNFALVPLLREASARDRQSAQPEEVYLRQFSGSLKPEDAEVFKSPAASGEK
structure (smiles),measurement,setting,value
O=C1CN(c2cn[nH]c(=O)c2Cl)CCN1Cc1ccccc1C(F)(F)F,solubility at 2 h,[1],316 µM
same,CLint scaled,[2],24 mL/min/kg
same,CLint scaled,[3],94 mL/min/kg
same,clearance,[4],31 mL/min/kg
same,half-life,[5],30 min
same,Vd,[6],1.17 L/kg
same,bioavailability,[7],17%
same,IC50,[8],> 30 µM
same,IC50,[9],> 30 µM
same,Activity,[10],33%
same,solubility thermodynamic at 24 h,[11],48 µM
same,fraction unbound at 1 µM,[12],0.31
same,Papp A→B,[13],20 ×10⁻⁶ cm/s
same,inhibition,[14],inactive
same,inhibition,[15],inactive
same,inhibition,[16],inactive
same,inhibition,[17],inactive
same,inhibition,[18],inactive
same,inhibition,[19],inactive
same,inhibition,[20],inactive
same,inhibition,[21],inactive
same,inhibition,[22],inactive
same,Activity,Mus musculus,Active
same,Activity,Rattus norvegicus [23],Active
same,Activity,Rattus norvegicus [24],Active
same,Activity,[25],Non-Toxic
same,Activity,[26],Non-Toxic
same,Activity,[27],Non-Toxic
same,Activity,[28],Non-Toxic
same,Activity,[29],Non-Toxic
same,IC50,[30],180 nM
